# Results collected from several papers.
# Compare with care: the assays were run in different laboratories.
# Target: SRSF protein kinase 3 (SRPK3, Homo sapiens, UniProt Q9UPE1)
Compound,effect on,method,tested at,remaining binding [%]
C[C@@H](c1ccc(-n2cnc3c(N)ncnc32)cc1)N1CCc2nn(C)c(Cc3ccccc3)c2C1=O,binding,competition with immobilised ligand,0.1 µM,76
CN(c1nccc(-c2cnn3ncccc23)n1)C1CC1,binding,,1 µM,83
FC(F)(F)Oc1cccc(-c2cnc3ccc(-c4ccncc4)nn23)c1,binding,competition with immobilised ligand,5 µM,41
C[C@H](NC(=O)c1cnc2n1[C@](C)(Cc1ccc(C#N)cc1)C(=O)N2c1cc(Cl)c(F)c(Cl)c1)C(=O)NC1(c2ccccn2)CC1,cell-free assay,competition with immobilised ligand,1 µM,100
CCN1CCN(Cc2ccc(C(=O)Nc3ccc(C)c(Oc4ccc5c(c4)CC(=O)N5)c3)cc2C(F)(F)F)CC1,binding,competition with immobilised ligand,1 µM,99
O=C(Nc1cccnn1)N1CC(C/C=C/c2cncc(Oc3ccc(C(F)(F)F)cn3)n2)C1,cell-free assay,competition with immobilised ligand,1 µM,100
C[C@@H]1CN(c2ccc3ncc(-c4ccc5[nH]nc(C6CC6)c5c4)n3n2)C[C@H](C)O1,binding,competition with immobilised ligand,0.5 µM,85
COc1cnc(Nc2cccc(S(N)(=O)=O)c2)nc1N1CCN(c2ccccc2)C(=O)C1,binding,competition with immobilised ligand,1 µM,79
Cc1c(C(=O)O)cc(-c2ccc(C3CCNCC3)cc2)c2ccc(-c3ccc(C(F)(F)F)cc3)cc12,binding,competition with immobilised ligand,1 µM,100
N[C@@H]1CCN(c2nccc(-c3cnn4ncccc34)n2)C1,binding,,1 µM,81
CC(C)(C)c1ccc(-c2nc(CBr)nn2-c2cccc(O)c2)cc1,cell-free assay,competition with immobilised ligand,10 µM,100
COc1cnc(Nc2cccc(S(N)(=O)=O)c2)nc1N1CCN(c2ccccc2)CC1,binding,competition with immobilised ligand,1 µM,95
CS(=O)(=O)N1CCCC(NC(=O)[C@H](CCC2CCCCC2)NC(=O)c2ccc(CNC(=O)c3cnc4ccccn34)cc2)C1 (stereo partly drawn),cell-free assay,competition with immobilised ligand,0.1 µM,100
O=C(Nc1c[nH]nc1C(=O)NC1CCNCC1)c1cc(F)cc(F)c1,binding,competition with immobilised ligand,1 µM,88
C[C@@H]1CN(c2cc(-c3n[nH]c4ccc(OC5(C)CC5)cc34)ncn2)C[C@H](C)O1,cell-free assay,competition with immobilised ligand,0.1 µM,100
O=C(c1ccc(Nc2nccc(-c3cc4ccccc4s3)n2)cc1)N1CCC(N2CCCC2)CC1,binding,competition with immobilised ligand,1 µM,100
CN(C)c1ncc(F)c(-c2cnn3ncccc23)n1,binding,,1 µM,100
O=C(c1ccc(Nc2ncc(Cl)c(-c3cc4ccccc4s3)n2)cc1)N1CCC(N2CCCC2)CC1,binding,competition with immobilised ligand,1 µM,100
C[C@H]1CCN(c2nccc(-c3cnn4ncccc34)n2)C1,binding,,1 µM,68
COc1ccc2c(O[C@@H]3C[C@H]4C(=O)N[C@]5(C(=O)O)CC5/C=C\CCCCC[C@H](NC(=O)OC5CCCC5)C(=O)N4C3)cc(-c3csc(NC(=O)C(C)C)n3)nc2c1C (stereo partly drawn),cell-free assay,competition with immobilised ligand,1 µM,57
COc1ccnn2ncc(-c3ccnc(N(C)C)n3)c12,binding,,1 µM,67
CCCOc1ccc([C@@H]2[C@@H](C(=O)O)[C@H](c3ccc4c(c3)OCO4)CN2CC(=O)Nc2c(CC)cccc2CC)cc1,cell-free assay,competition with immobilised ligand,1 µM,93
Cc1cnn2ncc(-c3ccnc(N(C)C)n3)c2c1,binding,,1 µM,56
N#Cc1ccccc1CSc1nnc2c(n1)[nH]c1ccccc12,binding,competition with immobilised ligand,10 µM,75
